A selection: hits, their analogues and other compounds. The true share with any hit is near 2.1%.
CXCR6 block – CXCR6 receptor inhibitors, primary screen, cell-based, beta-arrestin, luminescence, CHO-K1 PathHunter, 1536-well; inhibition, % at 20 µM; actives 0.36% (n = 360,000); in the data active = inhibition above about 34%, passing the limit was not always enough;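 note: antagonist mode with CXCL16 agonist at 10 nM final; 0% = 10 nM CXCL16 with DMSO and 100% = unstimulated wells without agonist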
CCR6 antagonist – CCR6 receptor antagonists, primary screen, cell-based, CHO-K1, luminescence, beta-arrestin, uHTS | inhibition, % at 20 µM | actives 0.49% (n = 340,000) | AID 493098, 2011 | C-C chemokine receptor type 6 (Homo sapiens), P51684 | CHO-K1 CCR6 PathHunter beta-arrestin, CCL20-stimulated;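 active = compounds whose inhibition of the agonist-driven luminescence signal at 20 µM reaches about 50%, limit read from the data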;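 note: cells stimulated with CCL20 at 14 nM final; plate controls were DMSO with CCL20 for no effect and DMSO without agonist for full effect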
Target sequence (P51684 whole entry, looked up): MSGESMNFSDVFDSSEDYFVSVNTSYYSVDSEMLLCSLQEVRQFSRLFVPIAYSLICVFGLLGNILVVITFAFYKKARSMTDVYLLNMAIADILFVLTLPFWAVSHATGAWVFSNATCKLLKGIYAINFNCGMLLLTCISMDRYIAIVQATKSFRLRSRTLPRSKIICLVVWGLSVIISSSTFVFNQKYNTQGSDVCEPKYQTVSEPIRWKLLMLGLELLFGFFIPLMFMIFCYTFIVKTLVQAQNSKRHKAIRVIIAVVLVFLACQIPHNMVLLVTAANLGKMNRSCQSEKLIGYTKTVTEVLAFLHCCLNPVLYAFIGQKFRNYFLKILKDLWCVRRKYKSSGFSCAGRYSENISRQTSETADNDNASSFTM
APJ agonist – agonists of human apelin receptor APJ, primary screen, CHO-K1 cells, PathHunter beta-arrestin, luminescence | actives 0.11% (n = 330,000) | activation, % at 20 µM | AID 2520, 2010 | P35414 | 0% DMSO wells, 100% apelin;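 active = activation more than six SD over the plate average, tested at 20 µM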;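 note: 0% = DMSO alone and 100% = apelin-13 at 10 nM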
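Test system: CHO-K1 APJ beta-arrestin complementation cell line | Compound: Single test compound dose, 20 µM final, 1% DMSO | Incubation: Compound 90 min 25 °C, reagent 1 h | Measured by: beta-gal luminescence | Read-out basis: APJ–arrestin association signal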
m5-HT2A agonist – mouse Htr2a agonists via beta-arrestin recruitment, primary screen, cell-based, luminescence; CHO-K1 mHTR2A beta-arrestin complementation; percent of 30 µM serotonin response; activation, % at 7.6 µM; actives 0.66% (n = 360,000);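 active = activation above a run cutoff, the mean activation of all tested compounds plus 3 SD, cut at about 14% in these data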;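 note: 0% = plate median of compound wells and 100% = 30 µM serotonin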
EBI2 antag – EBI2 receptor antagonists, beta-arrestin recruitment, primary screen, cell-based, luminescence, 7a,25-OHC stimulation, uHTS; G-protein coupled receptor 183 (Homo sapiens), P32249; 7a,25-OHC stimulated; inhibition, % at 5 µM; actives 0.81% (n = 360,000); in the data active = inhibition above about 38%;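 note: enzyme fragment complementation signal reports receptor beta-arrestin coupling in cells; 0% = agonist plus DMSO wells and 100% = wells without agonist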
Target sequence (P32249 whole entry, looked up, the tested form may be a part): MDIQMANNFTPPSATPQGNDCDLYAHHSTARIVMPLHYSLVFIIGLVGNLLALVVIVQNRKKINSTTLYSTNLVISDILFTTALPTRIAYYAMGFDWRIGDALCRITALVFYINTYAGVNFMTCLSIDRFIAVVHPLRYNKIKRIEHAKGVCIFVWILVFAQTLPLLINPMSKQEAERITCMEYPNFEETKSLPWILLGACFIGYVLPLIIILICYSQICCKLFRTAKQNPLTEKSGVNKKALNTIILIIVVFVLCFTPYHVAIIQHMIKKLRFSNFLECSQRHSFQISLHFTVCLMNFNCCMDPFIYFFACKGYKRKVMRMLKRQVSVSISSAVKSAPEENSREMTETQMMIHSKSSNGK
APJ antag – antagonists of human apelin receptor APJ, primary screen, CHO-K1 cells, beta-arrestin complementation, luminescence; inhibition, % at 20 µM; P35414; AID 2521, 2010; actives 0.32% (n = 330,000);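 active = inhibition above about 40% at 20 µM, limit read from the data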;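 note: cells challenged with 10 nM apelin-13 agonist together with compound; plate controls were apelin-13 plus DMSO wells for no effect and DMSO wells lacking apelin-13 for full effect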
EBI2 conf – EBI2 antagonist hit retest, beta-arrestin, confirmation, cell-based, single concentration, luminescence, 7a,25-OHC stimulation; shares compounds with EBI2 antag; 7a,25-OHC antagonism; inhibition, % at 5 µM; actives 29% (n = 2,400); AID 651997, 2013;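 active = inhibition of at least 50%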
EBI2 ag – EBI2 agonist activity of antagonist hits, confirmation, counter-screen for EBI2 antagonist project, cell-based, single concentration, agonist mode, luminescence. EBI2-expressing cells, 60 min; 0% vehicle, 100% 7α,25-dihydroxycholesterol control. 2,400 tested, under 10 active. AID 652000, 2013. activation, % at 5 µM. shares compounds with EBI2 antag;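 active = activation of at least 50%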
bGal counter – E. coli beta-galactosidase enzyme inhibition, confirmation, counter-screen for EBI2 antagonist project, biochemical, luminescence, single concentration. shares compounds with EBI2 antag. purified beta-galactosidase, luminescent Galacton Star, 15 min. inhibition, % at 5 µM. actives 1% (n = 2,400);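 active = replicate-average signal at least 3 plate SD below neutral wells, shown as high inhibition, flagging enzyme-inhibiting false positives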;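 note: 0% = DMSO wells with enzyme and 100% = wells lacking enzyme; higher means stronger loss of beta-gal luminescence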
* marks the source's active call; other numbers are inactive results; x = not tested or not shown.

SMILES	CXCR6 block	CCR6 antagonist	APJ agonist	m5-HT2A agonist	EBI2 antag	APJ antag	EBI2 conf	EBI2 ag	bGal counter
CNC(=S)N1N=C(c2ccc(Br)cc2)CC1c1ccc(OC)cc1 (configuration not stated)	9.8	2.7	-3.1	-2.4	88.0*	5.2	86.7*	-0.8	-21.0
COc1ccc(N(CC(=O)NCCSc2ccccc2)S(=O)(=O)c2ccccc2)cc1OC	-15.0	16.3	0.5	-3.4	48.5*	-4.6	27.1	1.4	0.3
Cc1cccc(N(C(=O)c2snc(C(N)=O)c2N)C(C(=O)NC2CCCC2)c2ccc(C)o2)c1 (configuration not stated)	1.6	-5.3	-1.8	1.2	51.1*	8.5	56.3*	0.1	-15.6
CCOc1ccc2oc(C(=O)Nc3cc(C)ccn3)c(C)c2c1	-0.6	18.1	-2.4	-4.9	42.6*	5.6	10.4	-0.7	-9.6
N#CCCN(C(=O)COC(=O)CCc1c[nH]c2ccccc12)c1ccc(F)cc1	9.1	10.4	4.3	7.7	-4.2	-2.3	x	x	x
O=C(NCc1ccco1)c1ccc(N2CCCCC2)c([N+](=O)[O-])c1	-1.4	13.8	-0.1	1.1	-4.5	5.8	x	x	x
O=C(Cc1ccc(Cl)cc1)Nc1cccc(-c2nnc(-c3ccco3)o2)c1	3.1	13.8	-2.5	-1.1	70.5*	-0.2	39.8	-0.1	-16.9
COc1ccc(S(=O)(=O)N2CCN(C(=O)CN3C(=O)NC(C)(c4ccc5ccccc5c4)C3=O)CC2)cc1 (configuration not stated)	6.1	8.9	-0.6	1.7	-9.8	5.3	x	x	x
CCCCNC(=O)C[C@@H]1C[C@@]2(C(=O)OC)CCCCC=C2N(Cc2cccc3ccccc23)C1=O	2.9	x	x	12.7	0.2	x	x	x	x
O=C(COc1ccccc1F)Nc1cc(S(=O)(=O)Nc2cccc(Cl)c2)ccc1O	1.9	-1.7	-1.6	13.5	8.3	-63.2	x	x	x
COc1ccc(OCC(=O)NNC(=O)c2cc3ccccc3o2)cc1	-1.2	-2.5	0.4	3.1	3.9	6.8	x	x	x
COc1ccc(-c2nc3ccc(C)cn3c2Cc2cccc(Cl)c2)cc1OC	25.4	x	x	-4.0	32.1	x	x	x	x
COCCNc1nc(-c2ccc(OC)cc2C)c2sc(-c3ccccc3)cc2n1	5.5	x	x	-2.9	41.8*	x	18.8	-0.9	-13.2
COCCNc1nc(NCCOc2ccccc2)c2sc(-c3ccccc3)cc2n1	9.4	x	x	-4.6	47.3*	x	45.0	-0.2	6.3
COc1ccc(OCCNC(=O)C(c2ccccc2)c2ccccc2)cc1	-4.9	17.4	-2.8	-2.2	85.0*	-5.8	52.4*	-1.5	-9.9
COc1ccc(OC)c(NC(=O)CCN2CCN(c3ccccc3F)CC2)c1	9.7	1.3	-0.9	10.3	-1.0	4.8	x	x	x
COc1cccc(NC(=O)CCC2CCN(C(=O)c3ccc(C(C)=O)s3)CC2)c1	-18.9	20.0	4.1	1.3	1.9	8.5	x	x	x
COc1ccc(NC(=O)CSc2nc3[nH]ncc3c(=O)[nH]2)c(OC)c1	10.3	8.1	0.0	-0.4	-0.4	3.7	x	x	x
Cc1ccc(S(=O)(=O)N2CCN(Cc3nc4ccccc4[nH]3)CC2)cc1C	4.2	-12.6	-1.6	-9.4	1.2	20.9	x	x	x
O=C(c1ccccc1)N1CCN(Cc2ccccc2)CC1	-1.4	5.1	-2.7	3.2	-0.8	12.1	x	x	x
CN1CCN(NC(=O)/C=C/c2ccc(Br)cc2)CC1	2.1	1.7	4.9	-3.9	78.1*	5.9	47.6	-1.0	-9.4
C=CCNC(=O)C1CC1(c1cccc(C)c1)c1cccc(C)c1 (configuration not stated)	-3.3	21.1	-1.8	2.2	7.5	4.1	x	x	x
CC(C)C[C@@H](CN1CCC[C@@H]1CN1C(=S)NC[C@@H]1Cc1ccc(O)cc1)N1C[C@H](Cc2ccccc2)N(CCc2ccccc2)C1=S	0.4	x	x	-5.1	47.1*	x	5.7	-1.1	-7.1
COCCN(Cc1ccccc1)C(=O)c1cccc(S(=O)(=O)N2CCN(c3ccccc3)CC2)c1	2.7	24.6	3.9	5.7	8.0	7.6	x	x	x
O=C(O)CSCC(=O)Nc1ccccc1SCCS(=O)(=O)c1ccc(Cl)cc1	3.2	5.6	x	-0.7	-17.5	x	x	x	x
SMILES	CXCR6 block	CCR6 antagonist	APJ agonist	m5-HT2A agonist	EBI2 antag	APJ antag	EBI2 conf	EBI2 ag	bGal counter
CCOc1ccc(S(=O)(=O)N2CCN(C(=O)COc3ccc(Br)cc3)CC2)cc1	-1.5	21.9	-0.5	0.9	87.5*	-16.9	80.5*	1.2	2.0
Cc1cc(OCC(=O)N(C)C2CCCCC2)cc(C)c1Cl	-5.5	10.7	-1.9	-2.7	79.2*	-4.5	43.4	0.0	4.7
O=C(CCSc1ccc(Cl)cc1)NC12CC3CC(CC(C3)C1)C2	5.9	16.9	-1.8	-1.0	54.4*	35.7	26.2	-0.5	-9.4
CC(=O)Nc1ccc(NC(=O)c2nc(S(=O)(=O)Cc3ccccc3)ncc2Cl)cc1	25.2	9.0	0.8	-4.1	-0.4	10.7	x	x	x
COC(=O)c1cc(=O)n(Cc2ccc(F)cc2)c(=Nc2ccccc2)s1	15.0	26.1	-4.2	-0.3	59.9*	8.4	61.8*	-0.2	6.9
Cc1ccnc(NC(=O)CNC(=O)c2sc3ccccc3c2Cl)c1	0.4	-14.0	-1.2	-2.0	-2.6	17.5	x	x	x
COc1ccc(N(C(=O)c2snc(C(N)=O)c2N)C(C(=O)NC2CCCC2)c2ccc(F)cc2)c(OC)c1 (configuration not stated)	-5.2	2.2	-2.5	9.1	22.5	6.2	x	x	x
Cc1ccc(C(=O)N2CCN(c3ccc4c(c3)C3CC4CCN3C(=O)OCc3ccccc3)CC2)cc1 (configuration not stated)	13.5	x	x	-3.5	33.0	x	x	x	x
C/C(=N\Nc1ncnc2sc(C)c(C)c12)c1ccccn1	-22.8	-27.5	0.8	-1.4	54.6*	46.9*	52.6*	-1.5	-4.5
Cc1ccc(C2CC(c3ccccc3)=NN2C(=O)CSc2nnc(-c3ccc(Cl)cc3)o2)o1 (configuration not stated)	11.0	4.4	0.2	10.1	42.1*	4.9	2.0	-1.2	-5.9
CCOC(=O)C1(C)CCCCN1C(=O)c1ccc(N(C)C)cc1 (configuration not stated)	-1.3	x	x	4.9	-5.7	x	x	x	x

Compound activity deposited in PubChem BioAssay by several laboratories.
